What was measured:
Assay type in all cases: functional
[1] = species: Homo sapiens; test: Ability to inhibit platelet aggregation of human platelet-rich plasma (PRP) induced by 800 uM of AA-IPA (arachidonic acid); settings: read-out: I50
In short: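 Human platelet-rich plasma; aggregation triggered by arachidonic acid at 800 μM. Test acids were also checked against ADP (20 μM)-induced aggregation. I50 taken as the concentration inhibiting aggregation.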

[2] = test system: Cavia porcellus; test: Evaluated for the percent inhibition of arachidonate-induced dynamic compliance at 60 min after dosing (0.1 mg/kg iv) in anesthetized guinea pig.
In short: (§1)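 Anesthetized guinea pig dosed iv with antagonist at 0.1 mg/kg (some at 1.0 mg/kg). Arachidonic acid 0.5 mg/kg iv given as challenge 3 or 60 min later. Airway resistance, dynamic compliance and blood pressure recorded; percent inhibition of each response.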

[3] = test system: Cavia porcellus; test: Evaluated for the percent inhibition of arachidonate-induced air-way resistance at 60 min after dosing (0.1 mg/kg iv) in anesthetized guinea pig.; in short: as §1
[4] = test system: Cavia porcellus; test: Evaluated for the percent inhibition of arachidonate-induced dynamic compliance at 3 min after dosing (0.1 mg/kg iv) in anesthetized guinea pig.; in short: as §1
[5] = test system: Cavia porcellus; test: Evaluated for the percent inhibition of arachidonate-induced air-way resistance at 3 min after dosing (0.1 mg/kg iv) in anesthetized guinea pig.; in short: as §1
[6] = test system: Cavia porcellus; test: Evaluated for the percent inhibition of arachidonate-induced hypertension resulting in decreases in blood pressure at 60 min after dosing (0.1 mg/kg iv) in anesthetized guinea pig.; in short: as §1
[7] = test system: Cavia porcellus; test: Evaluated for the percent inhibition of arachidonate-induced hypertension resulting in decreases in blood pressure at 3 min after dosing (0.1 mg/kg iv) in anesthetized guinea pig.; in short: as §1
[8] = species: Rattus norvegicus; test: Evaluated for its potency Rat aorta (RA) strips in the presence of increasing concentrations; settings: Rattus norvegicus, Aorta
In short: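 Rat aortic strips contracted by U-46,619 in cumulative dose-response curves, repeated with increasing antagonist concentrations; Kb from analysis of the rightward shift.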

[9] = species: Cavia porcellus; test: Evaluated for its potency in Guinea pig trachea (GPT) spirals in the presence of increasing concentrations; settings: Cavia porcellus, Trachea
In short: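 Guinea pig tracheal spirals contracted by U-46,619 in cumulative dose-response curves, repeated with increasing antagonist concentrations; Kb from analysis of the rightward shift.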

SMILES: O=C(O)CCC/C=C/CC1C2CCC(O2)C1CNNC(=O)Cc1ccccc1 (stereo not given)
- IC50 ([1]; Homo sapiens, Plasma): 0.2 µM

SMILES: CCCCCCCCC(=O)NCC1C2CCC(O2)C1C/C=C/CCCC(=O)O (stereo not given)
- IC50 ([1]; Homo sapiens, Plasma): 15 µM

SMILES: O=C(O)CCC/C=C/CC1C2CCC(O2)C1CNCC(=O)Nc1ccccc1 (stereo not given)
- IC50 ([1]; Homo sapiens, Plasma): 5.3 µM

SMILES: COc1ccc(NCC(=O)NCC2C3CCC(O3)C2C/C=C/CCCC(=O)O)cc1 (stereo not given)
- IC50 ([1]; Homo sapiens, Plasma): 13.5 µM

SMILES: COc1ccc(SCC(=O)NCC2C3CCC(O3)C2C/C=C/CCCC(=O)O)cc1 (stereo not given)
- IC50 ([1]; Homo sapiens, Plasma): 1.4 µM

SMILES: CCCCC(=O)NCCC(=O)NCC1C2CCC(O2)C1C/C=C/CCCC(=O)O (stereo not given)
- IC50 ([1]; Homo sapiens, Plasma): 14 µM

SMILES: CCCCCNC(=O)CCNC(=O)C1C2CCC(O2)C1C/C=C/CCCC(=O)O (stereo not given)
- IC50 ([1]; Homo sapiens, Plasma): 14 µM

SMILES: CCCCCCC(=O)OCC(=O)NCC1C2CCC(O2)C1C/C=C/CCCC(=O)O (stereo not given)
- IC50 ([1]; Homo sapiens, Plasma): 0.66 µM

SMILES: O=C(O)CCC/C=C/CC1C2CCC(O2)C1CNC(=O)C(=O)Nc1ccccc1 (stereo not given)
- IC50 ([1]; Homo sapiens, Plasma): 5.5 µM

SMILES: CCCCCNCCC1C2CCC(O2)C1C/C=C/CCCC(=O)O (stereo not given)
- IC50 ([1]; Homo sapiens, Plasma): 340 µM

SMILES: O=C(O)CCC/C=C/CC1C2CCC(O2)C1CNCCNc1ccccc1 (stereo not given)
- IC50 ([1]; Homo sapiens, Plasma): 65 µM

SMILES: O=C(O)CCC/C=C/CC1C2CCC(O2)C1CNC(=O)CNC(=O)c1ccccc1 (stereo not given)
- IC50 ([1]; Homo sapiens, Plasma): 2.6 µM

SMILES: O=C(O)CCC/C=C/CC1C2CCC(O2)C1CCNC(=O)Nc1ccccc1 (stereo not given)
- IC50 ([1]; Homo sapiens, Plasma): 184 µM

SMILES: CCCCCCNC(=O)CC(=O)NC1C2CCC(O2)C1C/C=C/CCCC(=O)O (stereo not given)
- IC50 ([1]; Homo sapiens, Plasma): 125 µM

SMILES: CCCCCNC(=O)CC(=O)NCC1C2CCC(O2)C1C/C=C/CCCC(=O)O (stereo not given)
- IC50 ([1]; Homo sapiens, Plasma): 0.5 µM

SMILES: CCCCCCCNC1C2CCC(O2)C1C/C=C/CCCC(=O)O (stereo not given)
- IC50 ([1]; Homo sapiens, Plasma): 120 µM

SMILES: CCCCCCCNC(=O)CNC(=O)C1C2CCC(O2)C1C/C=C/CCCC(=O)O (stereo not given)
- IC50 ([1]; Homo sapiens, Plasma): 30 µM

SMILES: O=C(O)CCC/C=C/CC1C2CCC(O2)C1NC(=O)CCCc1ccccc1 (stereo not given)
- IC50 ([1]; Homo sapiens, Plasma): 11 µM

SMILES: O=C(O)CCC/C=C/CC1C2CCC(O2)C1CNC(=O)CCc1ccccc1 (stereo not given)
- IC50 ([1]; Homo sapiens, Plasma): 3.3 µM

SMILES: O=C(O)CCC/C=C/CC1C2CCC(O2)C1CNC(=O)NCc1ccccc1 (stereo not given)
- IC50 ([1]; Homo sapiens, Plasma): 26 µM

SMILES: CCCCCC(=O)NC(C)(C)C(=O)NCC1C2CCC(O2)C1C/C=C/CCCC(=O)O (stereo not given)
- IC50 ([1]; Homo sapiens, Plasma): 520 µM

SMILES: CCCCCNC(=O)CCC(=O)NC1C2CCC(O2)C1C/C=C/CCCC(=O)O (stereo not given)
- IC50 ([1]; Homo sapiens, Plasma): 160 µM

SMILES: CCCCOC(=O)NCC(=O)NCC1C2CCC(O2)C1C/C=C/CCCC(=O)O (stereo not given)
- IC50 ([1]; Homo sapiens, Plasma): 1.1 µM

SMILES: CCCCCCNCC1C2CCC(O2)C1C/C=C/CCCC(=O)O (stereo not given)
- IC50 ([1]; Homo sapiens, Plasma): 12 µM

SMILES: CCCCCC(=O)N(C)CC(=O)NCC1C2CCC(O2)C1C/C=C/CCCC(=O)O (stereo not given)
- IC50 ([1]; Homo sapiens, Plasma): 3 µM

SMILES: CCCCNC(=O)NCC(=O)NCC1C2CCC(O2)C1C/C=C/CCCC(=O)O (stereo not given)
- IC50 ([1]; Homo sapiens, Plasma): 1 µM

SMILES: O=C(O)CCC/C=C/CC1C2CCC(O2)C1CNNC(=O)Nc1ccccc1 (racemic)
- Inhibition [2]: 56%
- Inhibition [3]: 42%
- IC50 [1]: 0.09 µM
- Inhibition [4]: 96%
- Inhibition [5]: 97%
- Inhibition [6]: 59%
- Inhibition [7]: 151%

SMILES: O=C(O)CCC/C=C/CC1C2CCC(O2)C1CNNC(=O)Nc1ccccc1 (single isomer, unassigned; (+))
- IC50 [1]: 0.02 µM

SMILES: CCCCCCC(=O)NCC(=O)NCC1C2CCC(O2)C1C/C=C/CCCC(=O)O (single isomer, unassigned; (+))
- IC50 ([1]; Homo sapiens, Plasma): 6.6 µM
- Kb [8]: 326 nM
- Kb [9]: 174 nM

SMILES: CCCCCC(=O)NC(C)C(=O)NCC1C2CCC(O2)C1C/C=C/CCCC(=O)O (stereo in doubt; 48)
- IC50 [1]: 53 µM

SMILES: CCCCCC(=O)NC(C)C(=O)NCC1C2CCC(O2)C1C/C=C/CCCC(=O)O (stereo in doubt; 49)
- IC50 [1]: 0.9 µM

SMILES: O=C(O)Cc1ccc(CCNS(=O)(=O)c2ccc(Cl)cc2)cc1 [DALTROBAN]
- IC50 ([1]; Homo sapiens, Plasma): 0.63 µM

— ChEMBL document CHEMBL1124904, “7-Oxabicyclo[2.2.1]heptyl carboxylic acids as thromboxane A2 antagonists: aza omega-chain analogues” (J Med Chem, 1990)
